Rows were chosen to be rich in hits. Some 1.7% of all compounds tested hit in one or more screens of this group.
Vif inh – blocks HIV Vif function; 0.35% of 340,000 active; inhibition, % at 7.49 µM; HEK293T cells, Vif self-association by quenched fluorescence, imaging, 24 h; in the data active = inhibition above about 50%, passing the limit was not always enough; inconclusive = no clear call, values can overlap the other calls; inactive = below about 31%
CaV13 FRET inh – Disruptors of the CACNA1D IQ motif to Ca2+-dependent inactivation inhibitor domain association, primary screening, Förster resonance energy transfer in intact living … | 0.098% of 340,000 active | HEK cells, CFP/YFP FRET ICDI-IQ, plate reader, 10 min; percent FRET-ratio fall versus neutral wells | inhibition, % at 12.3 µM | AID 743397;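 active = mean replicate inhibition of at least 30% and at least 1% of replicates passing that level; inconclusive = only one of the two criteria is met; inactive = neither criterion is met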;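 also: 0% = median of the neutral control wells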
NTR1 agonist – agonists of human neurotensin receptor NTR1 | P30989 | NTR1-U2OS beta-arrestin-GFP spot imaging, agonist mode | activation, % at 20 µM | 0.17% of 330,000 active | AID 493036;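 active = activation at or above 40% of the spot to cytoplasm intensity ratio, with at least 20 cells analyzed; inconclusive = wells under 20 cells, flagged as cytotoxic or low count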;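 also: 0% = DMSO without peptide and 100% = 100 nM NTR1 peptide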
Target sequence (P30989 whole entry, looked up): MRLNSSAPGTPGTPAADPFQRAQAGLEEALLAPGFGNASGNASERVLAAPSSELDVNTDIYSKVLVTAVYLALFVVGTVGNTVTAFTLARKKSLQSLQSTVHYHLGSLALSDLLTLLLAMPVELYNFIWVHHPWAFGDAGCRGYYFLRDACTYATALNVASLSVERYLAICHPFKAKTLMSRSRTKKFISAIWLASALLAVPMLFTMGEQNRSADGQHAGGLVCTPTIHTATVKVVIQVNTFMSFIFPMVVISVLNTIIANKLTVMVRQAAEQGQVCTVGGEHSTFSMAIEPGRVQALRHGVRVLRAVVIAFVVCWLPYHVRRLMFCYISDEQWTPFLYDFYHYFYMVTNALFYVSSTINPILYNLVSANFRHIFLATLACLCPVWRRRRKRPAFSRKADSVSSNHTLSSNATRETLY
SR-BI DiI inh – blocks mouse SR-BI lipid uptake from DiI-HDL; Q61009; ldlA[mSR-BI] CHO cells, DiI-HDL uptake fluorescence, 3 h; inhibition, % at 12.5 µM; 0.96% of 320,000 active;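 active = mean replicate inhibition of at least 70% and a set share of replicates each scoring 70 or more; inconclusive = meets just one of the two criteria; inactive = fails both criteria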;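 also: 0% = median of neutral control wells and 100% = median of positive control wells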
V-ATPase pHluor – alters yeast V-ATPase proton transport. S. cerevisiae, pHLuorin cytosolic pH fluorescence. response, % at 10 µM. 0.37% of 350,000 active. AID 504577; in the data active = response mostly above about 7.3%, no sharp cut-off; inactive = mostly below about 5.4%; also: actives read high
SR-BI uptake up – activators of SR-BI mediated HDL lipid uptake; 0.096% of 320,000 active; CHO ldlA[mSR-BI] cells, DiI-HDL uptake fluorescence, 3 h; 100 = double the neutral-control signal; activation, % at 12.5 µM;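 active = mean replicate activation of at least 60% and every replicate at or above 60%; inconclusive = mean or all-replicate condition met, but not both; inactive = mean below 60% and not all replicates reaching 60%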;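 also: 0% = median plate neutral-control signal and 100% = twice that signal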
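Assay system: LDL receptor-deficient CHO ldlA cells overexpressing murine SR-BI / Medium: BSA-supplemented, HEPES-buffered Ham's F12, pH 7.4 / Probe or stimulus: DiI-labelled HDL at 10 µg/mL final / Timing: compound with DiI-HDL co-incubation, 3 h at 37 °C / Technique: bottom-read cell fluorescence after medium removal, ex 550/em 595 nm / Measure: HDL uptake via cellular fluorescence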
* marks the source's active call; other numbers are inactive results; ? = inconclusive; . = no result given; + = active, no number.

SMILES	Vif inh	CaV13 FRET inh	NTR1 agonist	SR-BI DiI inh	V-ATPase pHluor	SR-BI uptake up
COc1ccc(N/C=C(\C=C\C#N)S(=O)(=O)c2ccccc2)cc1	86.7*	-9.4	5.7	22.7	-4.9	-22.7
O=C(OCC(=O)N1CCN(c2ccccc2)CC1)c1ccccn1	2.4	.	.	-11.1	-5.7	11.1
O=C(O)COc1ccc(/C=N/NC(=O)c2ccc(-c3csc(Nc4ccc(Cl)cc4)n3)cc2)cc1	-10.6	-1.6	.	74.1*	2.5	-74.1
Cc1cc(C)cc(NC(=O)/C=C/c2ccc([N+](=O)[O-])s2)c1	96.5*	-3.0	.	33.5	-2.8	-33.5
CCOC(=O)CNC(=O)N1CCc2ccc(NC(=O)c3ccccc3Cl)cc2C1	8.8	-4.8	-0.5	96.0*	-2.0	-96.0
CCCN1CCN(CCCNC(=O)CCn2nc(-c3ccccc3)ccc2=O)CC1	-3.2	7.1	0.5	-16.4	-1.8	16.4
Cc1ccc(NC(=O)CSc2ccc(Br)cc2)cc1S(=O)(=O)N1CCOCC1	-11.7	-1.1	5.7	39.2	1.4	-39.2
CCC(C)n1c(=N)c(C#N)cc2c(=O)n3cc(C)ccc3nc21 (stereo not given)	-1.2	57.1*	0.3	1.5	-1.0	-1.5
Cc1ccc(C(=O)OCC(=O)Nc2nc(-c3ccccc3)cs2)cc1NC(=O)c1ccco1	8.6	-3.8	3.0	83.5*	-6.2	-83.5
CCOC(=O)N1CCN(C(=O)c2cnn3c(C(F)F)cc(-c4ccc(C)cc4)nc23)CC1	8.9	-2.6	2.3	66.1	-3.6	-66.1
CSc1cccc(NC(=S)NN/C(=N/S(=O)(=O)c2ccccc2)N2CCCC2)c1	.	-11.5	.	.	.	.
Nc1ccccc1S(=O)(=O)C(F)F	-8.1	-14.3	0.0	-10.2	4.7	10.2
Cc1ccc2c(CC(=O)Nc3cccc(S(=O)(=O)N4CCOCC4)c3)coc2c1	-9.5	-18.8	4.0	17.0	-1.4	-17.0
COc1ccc(S(=O)(=O)N2CCc3ccccc32)cc1C(=O)N1CCOCC1	0.3	-6.2	0.6	8.9	-3.7	-8.9
CCc1cc2c(Sc3nc4ccccc4s3)ncnc2s1	89.0*	-4.4	6.9	-14.0	2.1	14.0
Cc1cccc(NC(=O)CN2CCc3cc4c(cc3C2)OCCCO4)c1	-4.6	-7.5	-0.6	-222.1	2.7	222.1*
Cc1cc(-c2n[nH]c(=S)n2Cc2ccco2)n(C)n1	2.6	-4.8	1.5	-61.0	4.5	61.0*
Cc1ccc2c(COC(=O)CNC(=O)c3ccccc3)cc(=O)oc2c1	-2.3	-5.2	6.0	-31.7	0.6	31.7
COc1cc(C(=O)N2CCN(C3=NS(=O)(=O)c4ccccc43)CC2)cc(OC)c1OC	.	-12.4	.	.	.	.
COC(=O)N/N=C/c1cc(Cl)cc(Cl)c1OCc1ccc(F)cc1	-1.7	-6.1	0.3	83.6*	-2.8	-83.6
COc1cccc(-n2nnnc2SCC(=O)Nc2nc3c(s2)CCCC3)c1	.	-4.5	2.9	-7.9	-1.5	7.9
CCOC(=O)C1=C(C)NC(C)=C(C(=O)OC)C1c1cccc([N+](=O)[O-])c1 (stereo not given)	135.0*	-5.7	-0.2	-7.1	-1.7	10.3
CCOc1cccc(C=NNC(=O)C(=O)Nc2cccc(C(F)(F)F)c2)c1O	.	-12.5	.	.	.	.
COc1ccc(CN2CCOCCOCCOCC2)cc1	2.3	-4.9	0.6	-18.6	14.5*	18.6
Cc1cc(C)c2sc(NNC(=O)c3ccc(S(=O)(=O)N4CCc5ccccc5C4)cc3)nc2c1	-8.3	-9.2	11.9	145.9*	-1.8	-145.9
COC(=O)c1cc2c(c3c4cc(C)ccc4n(S(=O)(=O)c4ccc(C)cc4)c13)C(=O)N(Cc1ccccc1OC)C2	.	-6.6	.	.	.	.
NC(=S)N/N=C/c1ccc(-c2cc(Cl)ccc2Cl)o1	10.6	-8.0	6.9	98.8*	-2.7	-98.8
Cc1ccc(NC(=O)CCNS(=O)(=O)c2ccc(Br)s2)cc1	-12.7	-2.9	1.6	-10.0	4.2	10.0
COc1ccccc1CNC(=O)CNC(=O)[C@@H]1Cc2ccccc2CN1	10.2	-14.5	-0.1	3.4	-1.8	-3.4
O=C(O)CCCC(=O)N1CCN(C(c2ccccc2)c2ccccc2)CC1	1.0	-16.9	-0.7	-34.3	2.2	34.3

Screening data as filed in PubChem.
